Assay results from different studies.
Compare with care: the assays were run in different laboratories.
Target: Cholecystokinin receptor type A (CCKAR, Homo sapiens, UniProt P32238)
Residues used in one study (P32238 1-428): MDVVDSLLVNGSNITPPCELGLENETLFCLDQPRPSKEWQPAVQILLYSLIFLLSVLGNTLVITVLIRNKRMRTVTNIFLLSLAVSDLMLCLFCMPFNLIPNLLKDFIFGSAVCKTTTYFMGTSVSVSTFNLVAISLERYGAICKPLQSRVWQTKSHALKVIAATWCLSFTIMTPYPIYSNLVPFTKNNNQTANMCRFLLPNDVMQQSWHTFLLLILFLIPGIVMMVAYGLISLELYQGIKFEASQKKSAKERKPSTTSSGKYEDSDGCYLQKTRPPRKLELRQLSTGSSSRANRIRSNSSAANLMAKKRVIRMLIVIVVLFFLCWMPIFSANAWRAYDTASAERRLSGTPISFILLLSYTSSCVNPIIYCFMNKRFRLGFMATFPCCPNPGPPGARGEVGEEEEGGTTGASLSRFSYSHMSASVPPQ

| SMILES | assay | setting | endpoint | result |
| --- | --- | --- | --- | --- |
| c1ccc(C(NCCNC(c2ccccc2)c2ccccc2)c2ccccc2)cc1 | cell-free assay | 10 µM | inhibition | 7% |
| O=C(Nc1cccnn1)N1CCN([C@@H]2CCOc3cc(C(F)(F)F)ccc32)CC1 | cell-free assay | 20 µM | inhibition | 20% |
| CCN(CC)CCCC[C@H](NC(=O)[C@H](CC(C)C)NC(=O)[C@H](C)NC(=O)[C@H](Cc1ccccc1)NC(=O)c1ccc(C(C)(C)C)cc1)C(=O)N[C@@H](CO)C(=O)OC | ligand displacement, radioligand | 10 µM | remaining binding | 67.2% |
| Nc1ncc(-c2nc(N3CCOCC3)nc(N3CCOCC3)n2)c(C(F)F)n1 | cell-free assay | 10 µM | remaining signal | 118% |
| Cc1ncc(C)n2nc(/C=C/c3nc(N4CCCC4)cc(N4CCOCC4)n3)nc12 | ligand displacement | 10 µM | inhibition | -33% |
| C[C@H](C(=O)N[C@H]1COc2ccccc2[C@@H]1S(C)(=O)=O)c1ccc(F)cc1 | cell-free assay | 10 µM | inhibition | -11% |
| COc1ccc(S(=O)(=O)N2CCCCC2)cc1C | ligand displacement, radioligand | 10 µM | inhibition | < 30% |
| Clc1ccc2c(C3CCN(CCc4c[nH]c5ccccc45)CC3)c[nH]c2c1 | ligand displacement, radioligand | 10 µM | inhibition | 25% |
| CN(CCN1CCC(OC(=O)Nc2ccccc2-c2ccccc2)CC1)C(=O)c1ccc(CN2CCC(C(N)=O)CC2)cc1 | ligand displacement, radioligand | 1 µM | inhibition | 2% |
